A short description of data set [1]: Selectivity index, ratio of IC50 for rat L6 cells to IC50 for Trypanosoma brucei rhodesiense STIB900 bloodstream forms. Particulars: read-out: Ratio IC50. In kind it is toxicity. Summed up: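 Selectivity index calculated as IC50 in L6 cells divided by IC50 against T. b. rhodesiense STIB900.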
In data set [2] the test system is Trypanosoma brucei rhodesiense. Put plainly: Antitrypanosomal activity against Trypanosoma brucei rhodesiense STIB900 infected in NMRI mouse assessed as aparasitemic mouse at 5 mg/kg, ip for 4 consecutive days starting from day 3 post infection measured up to day 60 post infection relative to control. Format: functional. Summed up:
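STIB900 acute-stage mouse model of T. b. rhodesiense infection; compound given intraperitoneally at 5 mg/kg daily for four consecutive days (4 × 5 mg/kg), 4 infected mice per group; cure rate reported as mice cured out of 4.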

In data set [3] the test system is Trypanosoma brucei rhodesiense. Put plainly: Potency index, ratio of DAPI IC50 to compound IC50 for Trypanosoma brucei rhodesiense STIB900 bloodstream forms. Format: functional.
Data set [4] deals with Trypanosoma brucei rhodesiense. Briefly: Antitrypanosomal activity against Trypanosoma brucei rhodesiense STIB900 bloodstream forms after 70 hrs by Alamar blue assay. Format: functional. Conditions: STIB900, 70 h. A digest of the protocol: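 In vitro viability assay on T. b. rhodesiense strain STIB900; values are the average of duplicate determinations.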
Background: Resazurin is reduced to fluorescent resorufin, in cell work by metabolically active cells.

Data set [5] is described as follows: Binding affinity to poly(dA-dT)n DNA (unknown origin) assessed as change in melting temperature at 0.3 molar ratio of compound:DNA by spectrophotometric analysis. A digest of the protocol:
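Thermal melting with poly(dA-dT) in CAC 10 buffer (10 mM cacodylic acid, 1 mM EDTA, 100 mM NaCl, pH 7.0), 1 cm quartz cuvettes, heated at 0.5 °C/min. DNA concentration set by absorbance at 260 nm; 0.3 mol compound per mol DNA, DNA alone as control. Tm taken from peak of first-derivative (dA/dT) curve; ΔTm = Tm complex − Tm free DNA.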

The subject of data set [6] is L6. Briefly: Cytotoxicity against rat L6 cells. In kind it is cell-based.
Data set [7] concerns Mus musculus. Briefly: Toxicity in NMRI mouse infected with Trypanosoma brucei rhodesiense STIB900 assessed as death at 5 mg/kg, ip for 4 consecutive days starting from day 3 post infection. In kind it is organism-based. Particulars: in vivo. A digest of the protocol: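 Acute-stage STIB900 mouse model, four infected mice per compound, given 5 mg/kg intraperitoneally once daily on four consecutive days (4 × 5 mg/kg). Deaths among treated mice were counted out of 4, alongside cure of survivors. Other protocol details follow an earlier report.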

Data set [8] can be described thus: Binding affinity to poly(dA-dT)n DNA minor groove (unknown origin) assessed as positive induced CD signal at 1:20 to 8:20 molar ratio of compound:DNA by CD spectroscopic analysis. A digest of the protocol:
(§1)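 CD spectra recorded at 25 °C in MES 10 buffer (10 mM MES, 100 mM NaCl, 1 mM EDTA) over a series of compound-to-DNA ratios.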

The nature of data set [9]: Binding affinity to poly(dA-dT)n DNA minor groove (unknown origin) assessed as positive induced CD signal at 1:20 to 5:20 molar ratio of compound:DNA by CD spectroscopic analysis. A digest of the protocol: as §1

Here are results for 13 molecules from ChEMBL document CHEMBL4004827, “Exploration of DAPI analogues: Synthesis, antitrypanosomal activity, DNA binding and fluorescence properties” (Eur J Med Chem, 2017).

SMILES strings stand for the structures. Calls of active or inactive are those of the source. No cut-off for these calls is given here. A value given as a limit tells only on which side of the number the result lay.

With `N=C(N)c1ccc2cc(-c3ccc(C(=N)N)nc3)[nH]c2c1`, the selectivity ratio in [1] was 667. The Activity in [2] was 25%. Also, the “Ratio IC50” value in data set [3] is 2 - 6. Also, the IC50 (commonly the concentration needed to halve the response being measured) came to 3 nM in data set [4] and 2000 nM in data set [6]. The thermal shift (ΔTm) (in general, the change in melting temperature against a reference sample) in [5] was 15.3 °C.

In the case of `N=C(N)c1ccc2cc(-c3ccc(C(=N)N)o3)[nH]c2c1`, in data set [7], the Activity entry is given as “Toxic”. For the same molecule, the selectivity ratio in [1] came to 800. Moreover, in data set [2], the result was inactive. Further, the “Ratio IC50” value in [3] is 2 - 6. Also, the figures for the IC50 in data set [4] and in [6] were 9 nM and 7200 nM, respectively. The ΔTm in data set [5] came to 11 °C.

Turning to `N=C(N)c1ccc(-c2cc3cc(C(=N)N)ccc3[nH]2)cc1`, the thermal shift (ΔTm) in data set [5] was found to be 19.2 °C.

Turning to `N=C(N)c1ccc(-c2cc3ccc(C(=N)N)cc3[nH]2)nc1`, in [1], the selectivity ratio was determined as 133. Besides, in [2], the Activity is on record as 100%. The result in [8] was Active. Further, the half-inhibitory concentration (IC50) was 24 nM in data set [4] and 3200 nM in data set [6]. Further, the ΔTm in data set [5] came to 22.1 °C.

For the molecule `N=C(N)c1ccc(-c2cc3cc(C(=N)N)ccc3[nH]2)nc1`, in data set [1], the selectivity ratio was 5320. For the same molecule, in [2], the Activity is on record as 100%. The “Ratio IC50” value in data set [3] is reported as 2 - 6. Besides, the IC50 in data set [4] amounted to 4 nM; in data set [6] it was 21300 nM. Moreover, the ΔTm in [5] is greater than 26 °C.

With `Cc1cc(-c2cc3cc(C(=N)N)ccc3[nH]2)ccc1C(=N)N`, in data set [1], the selectivity ratio was 7830. Also, the Activity in data set [2] was determined as 75%. Moreover, in data set [3], the “Ratio IC50” value is on record as 2 - 6. Also, the IC50 in data set [4] was 3 nM; in [6], 23500 nM. Further, the ΔTm in data set [5] worked out at 15.3 °C.

Consider `Cc1cc(-c2cc3ccc(C(=N)N)cc3[nH]2)ccc1C(=N)N`, for which the selectivity ratio in [1] came out at 3140. The Activity in data set [2] is given as 75%. Besides, the “Ratio IC50” value in data set [3] was 2 - 6. Besides, the IC50 in data set [4] worked out at 5 nM; in data set [6], 15700 nM. Besides, in data set [5], the shift in melting temperature (ΔTm) is greater than 26 °C.

In the case of `COc1cc(C(=N)N)ccc1-c1cc2ccc(C(=N)N)cc2[nH]1`, the selectivity ratio in data set [1] worked out at 4880. Further, the Activity in [2] came out at 100%. For the same molecule, in data set [9], the outcome was Active. Besides, the “Ratio IC50” value in data set [3] is 2 - 6. Besides, the figures for the half-maximal inhibitory concentration (IC50) in data set [4] and in [6] were 6 nM and 29600 nM, respectively. For the same molecule, the ΔTm in data set [5] was greater than 26 °C.

On to `N=C(N)c1ccc2cc(-c3ccc(C(=N)N)s3)[nH]c2c1`, for which the selectivity ratio in data set [1] is 409. Besides, the “Ratio IC50” value in data set [3] is 2 - 6. Moreover, the IC50 was 11 nM in [4] and 4500 nM in data set [6]. Moreover, the ΔTm in data set [5] came to 10 °C.

Regarding `N=C(N)c1ccc2[nH]c(-c3ccc(C(=N)N)o3)cc2c1`, in data set [1], the selectivity ratio turned out to be 900. The Activity in [2] turned out to be 100%. In data set [9], the result was Active. Moreover, the “Ratio IC50” value in [3] is 2 - 6. Also, the 50% inhibitory concentration (IC50) in data set [4] came to 3 nM; in data set [6] it was 2700 nM. The ΔTm in [5] turned out to be 21.4 °C.

In the case of `N=C(N)c1ccc(-c2cc3ccc(C(=N)N)cc3[nH]2)cc1` [DAPI], the selectivity ratio in data set [1] is 48. In data set [9], the outcome was Active. The ΔTm in data set [5] is greater than 27 °C.

Consider `COc1ccc(-c2cc3ccc(C(=N)N)cc3[nH]2)cc1`, for which the selectivity ratio in [1] stood at 6. In addition, the results for the IC50 in data set [4] and in data set [6] were 4870 nM and 29000 nM, respectively. For the same molecule, the ΔTm in data set [5] came out at 12.6 °C.

On to `N=C(N)c1ccc2[nH]c(-c3ccc(C(=N)N)nc3)cc2c1`, for which the selectivity ratio in data set [1] worked out at 394. The Activity in data set [2] came out at 25%. Also, the “Ratio IC50” value in data set [3] is reported as 2 - 6. In addition, the values for the IC50 in data set [4] and in [6] were 5 nM and 1800 nM, respectively. In addition, the ΔTm in data set [5] was 12.1 °C.
